Measurements from different studies.
Lines come from different studies, so protocols differ.
Target: Insulin receptor-related protein (INSRR, Homo sapiens, UniProt P14616)

| Compound | read-out | action | technique | tested at | endpoint | value |
| --- | --- | --- | --- | --- | --- | --- |
| Oc1cccc(-c2nc(N3CCOCC3)c3oc4ncccc4c3n2)c1 | enzyme activity | inhibitor | – | 10 µM | remaining activity | 89% |
| COc1cc(/C=C/C(=O)CC(=O)/C=C/c2ccc(O)c(OC)c2)ccc1O | enzyme activity | inhibitor | – | 1 µM | activity vs control | 84% |
| Cn1c(=O)n(-c2ccc(C(C)(C)C#N)cc2)c2c3cc(-c4cnc5ccccc5c4)ccc3ncc21 | enzyme activity | inhibitor | – | 10 µM | remaining activity | 80% |
| O=C(NC[C@@H]1[C@H]2CN(C(=O)OCc3cc(C(F)(F)F)cc(C(F)(F)F)c3)C[C@@H]12)c1ccc2[nH]nnc2c1 | cell-free assay | – | competition with immobilised ligand | 1 µM | remaining binding | 83% |
| CC(C)(O)[C@H]1CC[C@H](Nc2ccc3ncc(-c4cccc(C(F)(F)F)c4)n3n2)CC1 | enzyme activity | inhibitor | – | 1 µM | remaining activity | 77% |
| CNC(=O)c1cc(Oc2ccc(NC(=O)Nc3ccc(Cl)c(C(F)(F)F)c3)cc2)ccn1 | enzyme activity | inhibitor | – | 0.3 µM | inhibition | -25% |
| CC(C)CC(=O)N1CCc2nc(-c3ccc(Br)cc3)nc(N(C)Cc3ccccc3)c2C1 | cell-free assay | – | competition with immobilised ligand | 0.1 µM | remaining binding | 100% |
| CC(C)(C)c1nc2c(s1)c1nc(N)ncc1c1ccc(NS(=O)(=O)c3c(F)cccc3F)c(F)c12 | enzyme activity | inhibitor | radiometric | 1 µM | remaining activity | 107% |
| COc1cc(Nc2cnc(C#N)c(O[C@H](C)CN(C)C)n2)ncc1-c1cnn(C)c1 | enzyme activity | inhibitor | radiometric | 10 µM | remaining activity | 89% |
| Nc1nc(Nc2ccccc2)sc1C(=O)c1c(F)cccc1F | enzyme activity | inhibitor | – | 10 µM | remaining activity | 24% |
| CC(=O)N1CCC(c2ccc(C(=O)NC(=N)N)cc2C(F)(F)F)CC1 | cell-free assay | – | competition with immobilised ligand | 1 µM | remaining binding | 100% |
| Cc1ccc(Nc2nccc(N(C)c3ccc4c(C)n(C)nc4c3)n2)cc1S(N)(=O)=O | enzyme activity | inhibitor | – | 10 µM | inhibition | 41% |
| Cc1cc(NC(=O)c2cccc3cc(-c4cccc5[nH]nc(N)c45)ccc23)ccc1F | enzyme activity | inhibitor | – | 0.1 µM | activity vs control | 106% |
| O=C1Nc2ccc(Cl)cc2C1=Cc1cc(Cl)c(O)c(Cl)c1 | cell-free assay | – | – | 0.5 µM | remaining signal | 100% |
| CC1=C(C#N)C(c2ccc3c(c2)c(NC(=O)c2ccccc2C)nn3C)C(C#N)=C(C)N1 | cell-free assay | – | competition with immobilised ligand | 1 µM | remaining binding | 100% |
| Cc1ccc(C(=O)Nc2ccc(CN3CCN(C)CC3)c(C(F)(F)F)c2)cc1C#Cc1cnc2cccnn12 | cell-free assay | – | – | 23.5 nM | remaining signal | 100% |
| CCOC(=O)c1cc2cc(-c3cc(C(=O)NCc4ccc(C(=O)O)cc4)nn3C)ccc2[nH]1 | cell-free assay | – | competition with immobilised ligand | 0.1 µM | remaining binding | 77% |
| CCN(CC)CCNC(=O)c1c(C)[nH]c(/C=C2\C(=O)Nc3ccc(F)cc32)c1C | enzyme activity | inhibitor | – | 10 µM | inhibition | 78% |
| CN(C)c1ncnc(-c2ccc3nc(Nc4cc(CN5CCN(C(=O)CC(F)(F)F)CC5)ccn4)[nH]c3c2)c1Cl | cell-free assay | – | competition with immobilised ligand | 1 µM | remaining binding | 95% |
| CC(C)(C)C(=O)c1sc(NC2CCCCC2)nc1N | enzyme activity | inhibitor | – | 10 µM | remaining activity | 93% |
| CN1CC(Oc2cnc(C#N)cc2-c2ccn3nc(NC(=O)C4CC4)cc3c2)C1 | enzyme activity | inhibitor | – | 1 µM | inhibition | -4% |
| Cc1nc(Cc2cccc(C(F)(F)F)c2)sc1-c1ccc(C(N)=O)nc1 | cell-free assay | – | competition with immobilised ligand | 1 µM | remaining binding | 100% |
| COc1cc2ncnc(Nc3ccc(Oc4ccccc4)c(C)c3C)c2cc1OC | enzyme activity | inhibitor | – | 1 µM | inhibition | 2% |
| N#CCCc1ccc2c(c1)-c1[nH]c3ccc([N+](=O)[O-])cc3c1CC(=O)N2 | cell-free assay | – | – | 0.5 µM | remaining signal | 99.2% |
| CCCS(=O)(=O)Nc1ccc(F)c(C(=O)c2c[nH]c3ncc(-c4ccc(Cl)cc4)cc23)c1F | enzyme activity | inhibitor | – | 1 µM | inhibition | < 10% |
| O=C(Nc1cnn(-c2csc(C(=O)NC3COC3)c2)c1)Nc1c(F)cccc1Cl | enzyme activity | inhibitor | – | 5 µM | remaining activity | 75.9% |
| CN(C)CC#Cc1ccc(OCCCc2sc(N3CCc4cccc(C(=O)Nc5nc6ccccc6s5)c4C3)nc2C(=O)O)c(F)c1 | cell-free assay | – | competition with immobilised ligand | 1 µM | remaining binding | 90% |
| Nc1ncnc2occ(-c3ccc(NC(=O)Nc4cc(C(F)(F)F)ccc4F)cc3)c12 | cell-free assay | – | – | 20 µM | remaining signal | 0.85% |
